Laboratory results reported in ChEMBL document CHEMBL4680153, “New Spisulosine Derivative promotes robust autophagic response to cancer cells” (Eur J Med Chem, 2020).
Activity calls are given as the source filed them. The rule behind the calls is not given here.

Experiments:
DLD-1 [1] = assay: Induction of autophagy in human DLD-1 cells assessed as reduction in cell viability at 7.5 uM incubated for 24 hrs by crystal violet staining based phase contrast microscopic analysis; type: functional
DLD-1 [2] = assay: Induction of autophagy in human DLD-1 cells assessed as nuclear damage at 5 uM measured upto 6 hrs by TEM analysis; type: functional, cell-based; conditions: time hrs <=6
Procedure, shortened: (§1)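 DLD-1 cells were treated at 5 μM for 6 h, fixed in 2.5% glutaraldehyde in phosphate buffer (pH 7.4) and post-fixed in 1% OsO4. Samples were dehydrated through ethanol and embedded in Spurr resin, and ultrathin sections were stained with uranyl acetate and lead citrate. Sections were viewed by TEM at 80 kV, with at least 200 cells per set across 4 grids.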

DLD-1 [3] = assay: Induction of apoptosis in human DLD-1 cells assessed as late apoptotic cells at 7.5 uM incubated for 18 hrs by Annexin V-FITC and propidium iodide staining based flow cytometry analysis (reference value: 5.7 %); type: functional
HT-29 [4] = assay: Antiproliferative activity against human HT-29 cells assessed as reduction in cell growth at 10 uM incubated for 48 hrs by SRB assay relative to control; type: functional
Procedure, shortened: (§2)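 Early-passage cells plated at 40% confluency and left overnight, then exposed to 10 μM compound for 48 h. Growth was measured by sulforhodamine B staining, with absorbance at 510 nm. Percent growth inhibition was calculated against untreated cells.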

DLD-1 [5] = assay: Induction of autophagy in human DLD-1 cells assessed as reduction in cell viability at 7.5 uM incubated for 24 hrs in presence of Bafilomycin-A1 by crystal violet staining based phase contrast microscopic analysis; type: functional
HT-29 [6] = assay: Antiproliferative activity against human HT-29 cells assessed as reduction in cell growth incubated for 48 hrs by SRB assay; type: functional, cell-based; conditions: HT-29, 48 h
Procedure, shortened: (§3)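 Colon cancer lines and CCD-18Co normal colon fibroblasts, early passage, plated at 40% confluency and incubated overnight. They were then treated with varying concentrations for 48 h. The SRB read-out was absorbance at 510 nm, and IC50 was taken as the half-maximal proliferation-inhibitory concentration.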

SW-620 = assay: Antiproliferative activity against human SW-620 cells assessed as reduction in cell growth incubated for 48 hrs by SRB assay; type: functional, cell-based; conditions: SW-620, 48 h; procedure, shortened: as §3
COLO 205 = assay: Antiproliferative activity against human COLO 205 cells assessed as reduction in cell growth incubated for 48 hrs by SRB assay; type: functional, cell-based; conditions: COLO 205, 48 h; procedure, shortened: as §3
DLD-1 [7] = assay: Induction of autophagy in human DLD-1 cells assessed as increase in LC-3 punta formation at 1 to 5 uM incubated for 6 hrs by based confocal microscopy; type: functional, cell-based; conditions: dose 1-5 µM
Procedure, shortened: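 DLD-1 cells were grown overnight on coverslips and treated with vehicle or compound for 6 h. They were fixed in 4% paraformaldehyde, permeabilized with 0.1% Triton X-100 and blocked in 2% BSA. Primary antibody was applied overnight at 4°C, then fluorescent secondary for 2 h with a DAPI counterstain. LC3 puncta were imaged by confocal microscopy with a 63× oil objective.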

MDA-MB-231 = assay: Antiproliferative activity against human MDA-MB-231 cells assessed as reduction in cell growth at 10 uM incubated for 48 hrs by SRB assay relative to control; type: functional; procedure, shortened: as §2
DLD-1 [8] = assay: Induction of apoptosis in human DLD-1 cells assessed as viable cells at 7.5 uM incubated for 18 hrs by Annexin V-FITC and propidium iodide staining based flow cytometry analysis (reference value: 85.2 %); type: functional; conditions: read-out: Activity
DLD-1 [9] = assay: Induction of autophagy in human DLD-1 cells assessed as vacuole formation at 7.5 uM incubated for 24 hrs by phase contrast microscopic analysis; type: functional, cell-based
Procedure, shortened: (§4)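 DLD-1 cells received vehicle, 7.5 μM compound alone, or compound plus 100 nM bafilomycin A1 pretreatment for 24 h. Cells were then examined by phase-contrast microscopy.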

DLD-1 [10] = assay: Antiproliferative activity against human DLD-1 cells assessed as reduction in cell growth incubated for 48 hrs by SRB assay; type: functional, cell-based; conditions: DLD-1, 48 h; procedure, shortened: as §3
DLD-1 [11] = assay: Induction of apoptosis in human DLD-1 cells assessed as increase in PARP cleavage at 5 to 7.5 uM by Western blot analysis; type: functional, cell-based; conditions: dose 5-7.5 µM
Procedure, shortened: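 DLD-1 cells were treated at 7.5 μM for 18 h and lysed in NP-40 buffer containing protease and phosphatase inhibitors. Protein was quantified by BCA, and equal amounts were run on 15% SDS-PAGE and transferred to PVDF. Cleaved PARP was probed and detected by enhanced chemiluminescence.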

A549 = assay: Antiproliferative activity against human A549 cells assessed as reduction in cell growth at 10 uM incubated for 48 hrs by SRB assay relative to control; type: functional; procedure, shortened: as §2
DLD-1 [12] = assay: Induction of autophagy in human DLD-1 cells assessed as increase in Atg3 expression at 10 uM measured upto 6 hrs by Western blot analysis; type: functional, cell-based; conditions: time hrs <=6
Procedure, shortened: (§5)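 DLD-1 cells were treated with 10 μM compound or vehicle for the indicated times. Equal protein from NP-40 lysates was run on 15% SDS-PAGE and transferred to PVDF. Immunoblots for Beclin-1, Atg3, Atg5 and Atg7 were developed by chemiluminescence.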

DLD-1 [13] = assay: Induction of apoptosis in human DLD-1 cells assessed as necrotic cells at 7.5 uM incubated for 18 hrs by Annexin V-FITC and propidium iodide staining based flow cytometry analysis (reference value: 4.1 %); type: functional
DLD-1 [14] = assay: Antiproliferative activity against human DLD-1 cells assessed as reduction in cell growth at 10 uM incubated for 48 hrs by SRB assay relative to control; type: functional; procedure, shortened: as §2
SW48 = assay: Antiproliferative activity against human SW48 cells assessed as reduction in cell growth incubated for 48 hrs by SRB assay; type: functional, cell-based; conditions: SW48, 48 h; procedure, shortened: as §3
DLD-1 [15] = assay: Induction of autophagy in human DLD-1 cells assessed as increase in Beclin expression at 10 uM measured upto 6 hrs by Western blot analysis; type: functional, cell-based; conditions: time hrs <=6; procedure, shortened: as §5
DLD-1 [16] = assay: Induction of autophagy in human DLD-1 cells assessed as increase in Atg7 expression at 10 uM measured upto 6 hrs by Western blot analysis; type: functional, cell-based; conditions: time hrs <=6; procedure, shortened: as §5
DLD-1 [17] = assay: Induction of autophagy in human DLD-1 cells assessed as vacuole formation at 7.5 uM incubated for 20 hrs by MDC staining based confocal microscopy; type: functional, cell-based
Procedure, shortened: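 DLD-1 cells were incubated with drug for 20 h and then labeled with monodansylcadaverine in PBS for 20 min at 37°C in the dark. After washing, cells were imaged at once by confocal microscopy (excitation 390 nm, emission 460 nm).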

DLD-1 [18] = assay: Induction of autophagy in human DLD-1 cells assessed as increase in LC3B-I to LC3B-II conversion at 7.5 uM incubated for 18 hrs by Western blot analysis; type: functional, cell-based
Procedure, shortened: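 Vehicle or 7.5 μM compound was applied to DLD-1 cells for 18 h. Cells were lysed in NP-40 with inhibitors and equal protein was resolved on 15% SDS-PAGE and blotted to PVDF. Blots were probed for LC3A/B, with GAPDH as reference, and detected by ECL.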

MCF7 = assay: Antiproliferative activity against human MCF7 cells assessed as reduction in cell growth at 10 uM incubated for 48 hrs by SRB assay relative to control; type: functional; procedure, shortened: as §2
DLD-1 [19] = assay: Induction of autophagy in human DLD-1 cells assessed as mitochondrial damage at 5 uM measured upto 6 hrs by TEM analysis; type: functional, cell-based; conditions: time hrs <=6; procedure, shortened: as §1
NCI-H358 = assay: Antiproliferative activity against human NCI-H358 cells assessed as reduction in cell growth at 10 uM incubated for 48 hrs by SRB assay relative to control; type: functional; procedure, shortened: as §2
DLD-1 [20] = assay: Induction of autophagy in human DLD-1 cells assessed as increase in Atg5 expression at 10 uM measured upto 6 hrs by Western blot analysis; type: functional, cell-based; conditions: time hrs <=6; procedure, shortened: as §5
LoVo = assay: Antiproliferative activity against human LoVo cells assessed as reduction in cell growth incubated for 48 hrs by SRB assay; type: functional, cell-based; procedure, shortened: as §3
DLD-1 [21] = assay: Induction of apoptosis in human DLD-1 cells assessed as early apoptotic cells at 7.5 uM incubated for 18 hrs by Annexin V-FITC and propidium iodide staining based flow cytometry analysis (reference value: 4.95 %); type: functional
DLD-1 [22] = assay: Induction of autophagy in human DLD-1 cells assessed as vacuole formation at 7.5 uM incubated for 24 hrs in presence of Bafilomycin-A1 by phase contrast microscopic analysis; type: functional, cell-based; procedure, shortened: as §4
CCD-18Co = assay: Antiproliferative activity against human CCD-18Co cells assessed as reduction in cell growth incubated for 48 hrs by SRB assay; type: cell-based; procedure, shortened: as §3
DLD-1 [23] = assay: Induction of autophagy in human DLD-1 cells assessed as vacuole formation at 5 uM measured upto 6 hrs by TEM analysis; type: functional, cell-based; conditions: time hrs <=6; procedure, shortened: as §1
DLD-1 [24] = assay: Induction of vacuole formation in human DLD-1 cells assessed as increase in cellular granularity at 7.5 uM incubated for 18 hrs by FACS analysis; type: functional, cell-based
Procedure, shortened: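 DLD-1 cells were given vehicle or 7.5 μM compound for 18 h. Cell size (forward scatter) and granularity (side scatter) were then read by flow cytometry.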

SMILES: CCCCCCCCCCCCCC[C@H](O)[C@@H](N)Cc1ccc(OC)cc1
- Activity (DLD-1 [1]): Active
- Activity (DLD-1 [2]): inactive
- Activity (DLD-1 [3]): 0.8%
- inhibition at 10 µM (HT-29 [4]): 97.7%
- Activity (DLD-1 [5]): inactive
- IC50 (HT-29 [6]): 4.15 µM
- IC50 (SW-620): 1.86 µM
- IC50 (COLO 205): 2.03 µM
- Activity (DLD-1 [7]): Active
- inhibition at 10 µM (MDA-MB-231): 96.8%
- viability at 7.5 µM (DLD-1 [8]): 93.6%
- Activity (DLD-1 [9]): Active
- IC50 (DLD-1 [10]): 4.46 µM
- Activity (DLD-1 [11]): inactive
- inhibition at 10 µM (A549): 94.8%
- Activity (DLD-1 [12]): Active
- Activity (DLD-1 [13]): 5%
- inhibition at 10 µM (DLD-1 [14]): 97.3%
- IC50 (SW48): 3.14 µM
- Activity (DLD-1 [15]): Active
- Activity (DLD-1 [16]): Active
- Activity (DLD-1 [17]): Active
- Activity (DLD-1 [18]): Active
- inhibition at 10 µM (MCF7): 89.3%
- Activity (DLD-1 [19]): inactive
- inhibition at 10 µM (NCI-H358): 90.4%
- Activity (DLD-1 [20]): Active
- IC50 (LoVo): 3.33 µM
- Activity (DLD-1 [21]): 0.46%
- Activity (DLD-1 [22]): inactive
- IC50 (CCD-18Co): > 10 µM
- Activity (DLD-1 [23]): Active
- Activity (DLD-1 [24]): Active
